Results gathered from unrelated publications.
Lines come from different studies, so protocols differ.
Target: Mitotic checkpoint serine/threonine-protein kinase BUB1 (BUB1, Homo sapiens, UniProt O43683)

C[C@H]1CCN(c2nccc(-c3cnn4ncccc34)n2)C1  remaining binding (binding; 1 µM): 52%
c1cncc(-c2cccc(Nc3nccc(NC4CCCCC4)n3)c2)c1  remaining binding (binding; competition with immobilised ligand; 10 µM): 59%
CC(=O)C1=C(C)N(c2cccc(C(F)(F)F)c2)C(=O)N[C@@H]1c1ccc(C#N)nc1  remaining binding (cell-free assay; competition with immobilised ligand; 1 µM): 100%
CCN1CCN(Cc2ccc(C(=O)Nc3ccc(C)c(Oc4ccc5c(c4)CC(=O)N5)c3)cc2C(F)(F)F)CC1  remaining binding (binding; competition with immobilised ligand; 1 µM): 100%
O=C(NCCCN1CCOCC1)c1ccc(Nc2ncc(Cl)c(-c3ccc(Cl)s3)n2)cc1  remaining binding (binding; competition with immobilised ligand; 1 µM): 80%
COc1ccnn2ncc(-c3ccnc(N(C)C)n3)c12  remaining binding (binding; 1 µM): 96%
FC(F)(F)Oc1cccc(-c2cnc3ccc(-c4ccncc4)nn23)c1  remaining binding (cell-free assay; competition with immobilised ligand; 5 µM): 13%
COc1ncc2cc3ccccc3nc2c1C#N  remaining binding (cell-free assay; competition with immobilised ligand; 5 µM): 92%
O=C(NCC1CCOCC1)c1n[nH]cc1NC(=O)c1c(F)cccc1F  remaining binding (binding; competition with immobilised ligand; 1 µM): 71%
CCc1ccccc1C(=O)Nc1n[nH]c2c(C)c(F)c(C3C(C#N)=C(C)N(C)C(C)=C3C#N)cc12  remaining binding (cell-free assay; competition with immobilised ligand; 1 µM): 100%
O=C(c1ccc(Nc2nccc(-c3cc4ccccc4s3)n2)cc1)N1CCC(N2CCCC2)CC1  remaining binding (binding; competition with immobilised ligand; 1 µM): 45%
N[C@@H]1CCN(c2nccc(-c3cnn4ncccc34)n2)C1  remaining binding (binding; 1 µM): 93%
C[C@@]1(Cc2ccc(C#N)cc2)C(=O)N(c2cc(Cl)cc(Cl)c2)c2ncc(C(=O)NC3(c4nc(C5CCC5)no4)CC3)n21  remaining binding (cell-free assay; competition with immobilised ligand; 1 µM): 100%
CN(C)c1ncc(F)c(-c2cnn3ncccc23)n1  remaining binding (binding; 1 µM): 100%
Cc1nc(Cc2cccc(C(F)(F)F)c2)sc1-c1ccc(C(N)=O)nc1  remaining binding (cell-free assay; competition with immobilised ligand; 1 µM): 100%
CN(CCCC(F)(F)F)c1nccc(-c2cnn3ncccc23)n1  remaining binding (binding; 1 µM): 91%
CCOCCn1cc(C(=O)Nc2ccc(-n3nc(-c4cccnc4)cc3C(F)(F)F)cn2)ccc1=O  remaining binding (cell-free assay; competition with immobilised ligand; 1 µM): 79%
CC1CCCN1c1nccc(-c2cnn3ncccc23)n1 (stereo not shown)  remaining binding (binding; 1 µM): 100%
CS(=O)(=O)N1CCCC(NC(=O)[C@H](CCC2CCCCC2)NC(=O)c2ccc(CNc3ncnc4c3nnn4-c3ccccc3)cc2)C1 (stereo partly shown)  remaining binding (cell-free assay; competition with immobilised ligand; 0.1 µM): 100%
c1cnn2ncc(-c3ccnc(N4CCC45COC5)n3)c2c1  remaining binding (binding; 1 µM): 46%
O=C(NCCCN1CCOCC1)c1ccc(Nc2nccc(-c3cc4ccccc4s3)n2)cc1  remaining binding (binding; competition with immobilised ligand; 1 µM): 72%
COc1cnc(Nc2cccc(S(N)(=O)=O)c2)nc1N1CCN(c2ccccc2)C(=O)C1  remaining binding (binding; competition with immobilised ligand; 1 µM): 79%
